How the values were obtained:
Type in all cases: functional, organism-based
Mus musculus [1] = species: Mus musculus; assay: Radioactivity uptake in the kidneys was expressed as a percentage of the injected radioactive dose per gram of tissue (% ID/g) in B16/F1 Murine Melanoma-Bearing C57 Mice at 4 h; details: Kidney
Procedure, shortened: (§1)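 C57 BL/6 female mice (7–8 weeks) carried B16/F1 tumours from 1×10^6 cells given s.c. in the right flank; tumours were ~500 mg at 9–10 days. Each mouse received […] of HPLC-purified, neutralized 111In-DOTA peptide via the tail vein. Mice were killed at 0.5, 2, 4 or 24 h pi. Tissues were weighed and γ-counted, expressed as % ID/g; ratios were tumor/tissue % ID/g.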

Mus musculus [2] = species: Mus musculus; assay: Uptake Ratio of Tumor/lungs (each in % ID/g) in B16/F1 Murine Melanoma-Bearing C57 Mice at 4 h
Procedure, shortened: (§2)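 Female C57 BL/6 mice, 7–8 weeks old, carried subcutaneous right-flank B16/F1 tumors from 1×10^6 cells and were used 9–10 days later at ~500 mg tumor weight. Each received […] of HPLC-purified, pH-neutralized ¹¹¹In-DOTA peptide by tail vein. Tumor and organs were excised at the stated time, weighed and γ-counted. Each tissue was taken as % ID/g, and tumor/normal-tissue ratios were formed from these values.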

Mus musculus [3] = species: Mus musculus; assay: Radioactivity uptake in the tumor was expressed as a percentage of the injected radioactive dose per gram of tissue (% ID/g) in B16/F1 Murine Melanoma-Bearing C57 Mice at 0.5 h; procedure, shortened: as §1
Mus musculus [4] = species: Mus musculus; assay: Radioactivity uptake in the pancreas was expressed as a percentage of the injected radioactive dose per gram of tissue (% ID/g) in B16/F1 Murine Melanoma-Bearing C57 Mice at 0.5 h; procedure, shortened: as §1
Mus musculus [5] = species: Mus musculus; assay: Radioactivity uptake in the spleen was expressed as a percentage of the injected radioactive dose per gram of tissue (% ID/g) in B16/F1 Murine Melanoma-Bearing C57 Mice at 0.5 h; procedure, shortened: as §1
Mus musculus [6] = species: Mus musculus; assay: Radioactivity uptake in the spleen was expressed as a percentage of the injected radioactive dose per gram of tissue (% ID/g) in B16/F1 Murine Melanoma-Bearing C57 Mice at 24 h; procedure, shortened: as §1
Mus musculus [7] = species: Mus musculus; assay: Radioactivity uptake in the pancreas was expressed as a percentage of the injected radioactive dose per gram of tissue (% ID/g) in B16/F1 Murine Melanoma-Bearing C57 Mice at 4 h; procedure, shortened: as §1
Mus musculus [8] = species: Mus musculus; assay: Uptake Ratio of Tumor/muscle (each in % ID/g) in B16/F1 Murine Melanoma-Bearing C57 Mice at 0.5 h; details: Muscle tissue; procedure, shortened: as §2
Mus musculus [9] = species: Mus musculus; assay: Radioactivity uptake in the pancreas was expressed as a percentage of the injected radioactive dose per gram of tissue (% ID/g) in B16/F1 Murine Melanoma-Bearing C57 Mice at 24 h; procedure, shortened: as §1
Mus musculus [10] = species: Mus musculus; assay: Uptake Ratio of Tumor/lungs (each in % ID/g) in B16/F1 Murine Melanoma-Bearing C57 Mice at 2 h; procedure, shortened: as §2
Mus musculus [11] = species: Mus musculus; assay: Radioactivity uptake in the heart was expressed as a percentage of the injected radioactive dose per gram of tissue (% ID/g) in B16/F1 Murine Melanoma-Bearing C57 Mice at 2 h; procedure, shortened: as §1
Mus musculus [12] = species: Mus musculus; assay: Radioactivity uptake in the tumor was expressed as a percentage of the injected radioactive dose per gram of tissue (% ID/g) in B16/F1 Murine Melanoma-Bearing C57 Mice at 2 h; procedure, shortened: as §1
Mus musculus [13] = species: Mus musculus; assay: Uptake Ratio of Tumor/liver (each in % ID/g) in B16/F1 Murine Melanoma-Bearing C57 Mice at 24 h; procedure, shortened: as §1
Mus musculus [14] = species: Mus musculus; assay: Uptake Ratio of Tumor/liver (each in % ID/g) in B16/F1 Murine Melanoma-Bearing C57 Mice at 2 h; procedure, shortened: as §1
Mus musculus [15] = species: Mus musculus; assay: Radioactivity uptake in the heart was expressed as a percentage of the injected radioactive dose per gram of tissue (% ID/g) in B16/F1 Murine Melanoma-Bearing C57 Mice at 24 h; procedure, shortened: as §1
Mus musculus [16] = species: Mus musculus; assay: Radioactivity uptake in the blood was expressed as a percentage of the injected radioactive dose per gram of tissue (% ID/g) in B16/F1 Murine Melanoma-Bearing C57 Mice at 4 h; procedure, shortened: as §1
Mus musculus [17] = species: Mus musculus; assay: Uptake Ratio of Tumor/muscle (each in % ID/g) in B16/F1 Murine Melanoma-Bearing C57 Mice at 24 h; details: Muscle tissue; procedure, shortened: as §2
Mus musculus [18] = species: Mus musculus; assay: Radioactivity uptake in the pancreas was expressed as a percentage of the injected radioactive dose per gram of tissue (% ID/g) in B16/F1 Murine Melanoma-Bearing C57 Mice at 2 h; procedure, shortened: as §1
Mus musculus [19] = species: Mus musculus; assay: Radioactivity uptake in the kidneys was expressed as a percentage of the injected radioactive dose per gram of tissue (% ID/g) in B16/F1 Murine Melanoma-Bearing C57 Mice at 2 h; details: Kidney; procedure, shortened: as §1
Mus musculus [20] = species: Mus musculus; assay: Radioactivity uptake in the kidneys was expressed as a percentage of the injected radioactive dose per gram of tissue (% ID/g) in B16/F1 Murine Melanoma-Bearing C57 Mice at 0.5 h; details: Kidney; procedure, shortened: as §1
Mus musculus [21] = species: Mus musculus; assay: Uptake Ratio of Tumor/lungs (each in % ID/g) in B16/F1 Murine Melanoma-Bearing C57 Mice at 24 h; procedure, shortened: as §2
Mus musculus [22] = species: Mus musculus; assay: Uptake Ratio of Tumor/muscle (each in % ID/g) in B16/F1 Murine Melanoma-Bearing C57 Mice at 4 h; details: Muscle tissue; procedure, shortened: as §2
Mus musculus [23] = species: Mus musculus; assay: Radioactivity uptake in the lungs was expressed as a percentage of the injected radioactive dose per gram of tissue (% ID/g) in B16/F1 Murine Melanoma-Bearing C57 Mice at 4 h; details: Lung; procedure, shortened: as §1
Mus musculus [24] = species: Mus musculus; assay: Uptake of [111In]-labeled compound in tumor at 2 hr pi in the absence of […]
Procedure, shortened: (§3)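 C57 BL/6 female mice, 7–8 weeks old, inoculated s.c. in right flank with 1×10^6 B16/F1 melanoma cells. Used 9–10 days later at tumor weight ~500 mg. […] HPLC-purified 111In-DOTA peptide (neutral pH) given via tail vein, with or without […]. Killed 2 h pi. Tissues weighed and gamma-counted. Uptake expressed as % ID/g.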

Mus musculus [25] = species: Mus musculus; assay: Uptake of [111In]-labeled compound in blood at 2 hr pi in the presence of […]; procedure, shortened: as §3
Mus musculus [26] = species: Mus musculus; assay: Uptake of [111In]-labeled compound in liver at 2 h pi in the absence of […]; procedure, shortened: as §3
Mus musculus [27] = species: Mus musculus; assay: Uptake of [111In]-labeled compound in blood at 2 hr pi in the absence of […]; procedure, shortened: as §3
Mus musculus [28] = species: Mus musculus; assay: Uptake of [111In]-labeled compound in spleen at 2 hr pi in the presence of 10 mg NDP; procedure, shortened: as §3
Mus musculus [29] = species: Mus musculus; assay: Uptake of [111In]-labeled compound in pancreas at 2 hr pi in the presence of 10 mg NDP; procedure, shortened: as §3
Mus musculus [30] = species: Mus musculus; assay: Uptake of [111In]-labeled compound in kidney at 2 hr pi in the presence of […]; procedure, shortened: as §3
Mus musculus [31] = species: Mus musculus; assay: Uptake of [111In]-labeled compound in tumor at 2 hr pi in the presence of 10 mg NDP; procedure, shortened: as §3
Mus musculus [32] = species: Mus musculus; assay: Uptake of [111In]-labeled compound in pancreas at 2 hr pi in the absence of 10 mg NDP; procedure, shortened: as §3
Mus musculus [33] = species: Mus musculus; assay: Uptake of [111In]-labeled compound in muscle at 2 h pi in the presence of […]; details: Muscle tissue; procedure, shortened: as §3
Mus musculus [34] = species: Mus musculus; assay: Uptake of [111In]-labeled compound in kidney at 2 hr pi in the absence of […]; procedure, shortened: as §3

Substance | ID/g (Mus musculus [1]) [%] | Uptake ratio (Mus musculus [2]) | ID/g (Mus musculus [3]) [%] | ID/g (Mus musculus [4]) [%] | ID/g (Mus musculus [5]) [%] | ID/g (Mus musculus [6]) [%] | ID/g (Mus musculus [7]) [%] | Uptake ratio (Mus musculus [8]) | ID/g (Mus musculus [9]) [%] | Uptake ratio (Mus musculus [10]) | ID/g (Mus musculus [11]) [%] | ID/g (Mus musculus [12]) [%] | Uptake ratio (Mus musculus [13]) | Uptake ratio (Mus musculus [14]) | ID/g (Mus musculus [15]) [%] | ID/g (Mus musculus [16]) [%] | Uptake ratio (Mus musculus [17]) | ID/g (Mus musculus [18]) [%] | ID/g (Mus musculus [19]) [%] | ID/g (Mus musculus [20]) [%] | other results
Ac-Lys(DOTA)-ReCCEHdFRWCKPV-NH2 | 19 | 48.4 | 7.15 | 0.48 | 0.51 | 0.21 | 0.057 | 17.6 | 0.18 | 48.6 | 0.08 | 8.15 | 12.7 | 33.3 | 0.13 | 0.082 | 13.3 | 0.074 | 18.4 | 23.4 | Uptake ratio (Mus musculus [21]): 22.9; Uptake ratio (Mus musculus [22]): 3400; ID/g (Mus musculus [23]): 0.18%
DOTA-ReCCEHdFRWCKPV-OH | 8.7 | 92 | 10.4 | 0.39 | 0.4 | 0.22 | 0.074 | 27.9 | 0.064 | 52.8 | 0.058 | 9.19 | 18.5 | 63 | 0.15 | 0.056 | 26.8 | 0.03 | 8.8 | 11.5 | Uptake ratio (Mus musculus [21]): 85.1; Uptake ratio (Mus musculus [22]): 277; ID/g (Mus musculus [23]): 0.1%
DOTA-ReCCEHdFRWCKPV-NH2 | 9.27 | 100 | 10.4 | 0.62 | 0.59 | 0.14 | 0.043 | 27.8 | 0.027 | 69.4 | 0.066 | 11.4 | 32.7 | 49.9 | 0.13 | 0.034 | 173 | 0.048 | 8.98 | 13 | Uptake ratio (Mus musculus [21]): 169; Uptake ratio (Mus musculus [22]): 159; ID/g (Mus musculus [23]): 0.11%
DOTA-ReCCEHdFRWCRPV-NH2 | 7.37 | 122 | 16.6 | 0.41 | 0.78 | 0.32 | 0.015 | 47.4 | 0.081 | 65.4 | 0.07 | 17.3 | 25.6 | 45.7 | 0.36 | 0.085 | 42.2 | 0.08 | 8.72 | 9.31 | ID/g (Mus musculus [24]): 17.3%; ID/g (Mus musculus [25]): 0.27%; ID/g (Mus musculus [26]): 0.38%; ID/g (Mus musculus [27]): 0.21%; ID/g (Mus musculus [28]): 0.47%; ID/g (Mus musculus [29]): 0.11%; ID/g (Mus musculus [30]): 11.2%; ID/g (Mus musculus [31]): 1.95%; ID/g (Mus musculus [32]): 0.08%; ID/g (Mus musculus [33]): 0.18%; Uptake ratio (Mus musculus [21]): 43.7; Uptake ratio (Mus musculus [22]): 193; ID/g (Mus musculus [34]): 8.72%; ID/g (Mus musculus [23]): 0.13%
DOTA-ReCCEHdFRWCKPVD-OH | 8.13 | 104 | 8.96 | 0.27 | 0.29 | 0.043 | 0.031 | 38.2 | 0.017 | 56.6 | 0.07 | 8.29 | 12.9 | 51.3 | 0.017 | 0.051 | 27.3 | 0.029 | 8.07 | 11.5 | Uptake ratio (Mus musculus [21]): 105; Uptake ratio (Mus musculus [22]): 156; ID/g (Mus musculus [23]): 0.097%

— ChEMBL document CHEMBL1135742, “Modification of the structure of a metallopeptide: synthesis and biological evaluation of (111)In-labeled DOTA-conjugated rhenium-cyclized alpha-MSH analogues” (J Med Chem, 2002)
